Assay outcomes: PubChem BioAssay, Broad Institute
Shown is part of a subset that was picked to be rich in hits.
INS-1E rescue: protection of INS-1E cells from cytokine death, primary screen, ATP luminescence, single point. INS-1E cytokine-induced death, 48 h; normalised: neutral wells 0, positive control 100. protection from cytokine-induced ATP loss, % at 10 µM. hit rate 0.1% among 20,000;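 active means mean replicate protection from cytokine-induced ATP loss at least 50% and at least 75% of replicates each reaching 50%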
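Assay system – rat INS-1E insulinoma cell line · Quantity – 8000 cells per well · Buffer or medium – RPMI without phenol red, 5% FBS · Schedule – 48 h co-treatment, 10 min post-lysis read · Technique – luminescent ATP assay (CellTiter-Glo)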
T cruzi HTS: inhibitors of intracellular Trypanosoma cruzi, primary screen, cell-based, plate reader, single point, set 2; hit rate 4.9% among 22,000; activity score (inhibition), % at 5.01 µM; intracellular Trypanosoma cruzi in host cells; in the data active means activity score above about 55%;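 further: parasites and compound incubated about four days before reading; 0% = median of neutral control wells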
A1 apoptosis 2: A1 inhibitors via caspase activation, primary screen, cell-based, luminescence, HTS, two replicates. MEF A1-2A-BIM cells, caspase-Glo luminescence, 3 h; percent of clofoctol response, DMSO zero. caspase activation, % (no concentration beside the values). 24,000 tested, under 10 active; in the data active means caspase activation above about 5.9%
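Test system – A1-2A-BIM-expressing MEF cells · Input – 2500 cells/well · Medium – RPMI-1640 growth medium with 10% FBS · Compound dosing – 50 nL pinned compound · Timing – 3 h compound exposure at 37 °C · Technique – Caspase-Glo luminescence (DEVD substrate) · Evaluation – Caspase-3/7 activity from luminescence increase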
* = called active by the depositor; . = no result given.

SMILES	INS-1E rescue	T cruzi HTS	A1 apoptosis 2
C#Cc1ccc(OC)c(OC)c1	.	.	1
COC(=O)[C@]1(Cc2ccccc2N=[N+]=[N-])N=C(c2ccc(OCCCO)cc2)O[C@@H]1c1ccccc1CN=[N+]=[N-]	.	.	-1
C[C@@H]1CN([C@H](C)CO)C(=O)Cc2cc(NC(=O)Nc3ccccc3)ccc2O[C@@H]1CN(C)Cc1ccc(Oc2ccccc2)cc1	-69	72*	2
C[C@H]1CN([C@@H](C)CO)C(=O)Cc2cc(NC(=O)Nc3cccc4ccccc34)ccc2O[C@@H]1CN(C)Cc1ccc2c(c1)OCO2	-22	64*	0
NC(=O)NCC#Cc1ccc2c(c1)[C@]1(C(=O)N2)[C@H](C(=O)Nc2nc3ccccc3s2)[C@H]2C(=O)O[C@H](c3ccccc3)[C@H](c3ccccc3)N2[C@@H]1c1ccccc1OCCO	.	.	0
C[C@@H]1CN([C@H](C)CO)C(=O)Cc2cc(NC(=O)C3CCCCC3)ccc2O[C@H]1CN(C)Cc1ccc(Oc2ccccc2)cc1	-75	76*	.
CC(C)(C)OC(=O)Nc1ccc(/C=N/NC(=O)c2ccccc2O)cc1	-22	-7	.
O=C(CCCCCC(=O)N/N=C/c1cccnc1)NO	8	-3	0
CC(C)=CCC[C@H](C)C/C=N/NC(=O)c1cccc(C(=O)NO)c1	3	-8	2
O=C(/C=C/c1ccc(OCCCc2ccccc2)cc1)NO	.	.	0
C[C@H]1CN([C@@H](C)CO)C(=O)Cc2cc(N(C)C)ccc2O[C@@H]1CN(C)Cc1ccc2c(c1)OCO2	-5	64*	.
COc1ccc2nc(Cl)nc(NC3CCCCC3)c2c1	.	.	0
C[C@H](CO)N1C[C@H](C)[C@H](CN(C)S(=O)(=O)c2ccc(Cl)cc2)Oc2c(NC(=O)Nc3ccccc3)cccc2C1=O	-6	-73	.
C[C@@H]1CCCCO[C@@H](CN(C)Cc2ccc(C(F)(F)F)cc2)[C@@H](C)CN([C@H](C)CO)C(=O)c2cc(NS(=O)(=O)c3cccs3)ccc2O1	-74	64*	.
C[C@@H]1CN([C@H](C)CO)C(=O)c2cc(NS(=O)(=O)c3ccccc3)ccc2O[C@H]1CN(C)Cc1ccc(C(=O)Nc2ccccc2N)cc1	-22	-26	.
C[C@@H]1CN([C@H](C)CO)C(=O)Cc2cc(NC(=O)Cc3cn(C)c4ccccc34)ccc2O[C@H]1CN(C)Cc1ccncc1	14	-15	-2
O=C(NO)c1cccc(C(=O)N/N=C/c2ccc(CO)o2)c1	5	-26	.
C[C@H](CO)N1C[C@H](C)[C@@H](CN(C)Cc2ccc3c(c2)OCO3)Oc2c(NC(=O)Nc3ccc(C(F)(F)F)cc3)cccc2C1=O	-36	83*	.
O=C(CCCCC(=O)N/N=C/c1ccc(Br)s1)NO	.	.	-1
C[C@H](CO)N1C[C@H](C)[C@H](CN(C)C(=O)Nc2ccc(F)cc2)Oc2c(NC(=O)c3ccncc3)cccc2C1=O	2	81*	.
C[C@@H]1CN([C@H](C)CO)C(=O)c2cccc(NC(=O)NC3CCCCC3)c2O[C@H]1CN(C)Cc1ccc(Oc2ccccc2)cc1	-38	61*	.
CCCCCCC/C=N/NC(=O)CCCCC(=O)NO	-4	-2	1
C[C@@H]1CN([C@@H](C)CO)C(=O)c2cccc(NC(=O)CCCCCC(=O)Nc3ccccc3N)c2O[C@H]1CN(C)Cc1ccc(-c2ccccc2)cc1	.	.	-1
COC(=O)CCCCCCC(=O)N/N=C/c1ccccc1O	4	-4	0
COc1ccc(CN(C)C[C@@H]2Oc3ccc(NC(=O)Nc4cccc5ccccc45)cc3CC(=O)N([C@H](C)CO)C[C@H]2C)cc1	-4	65*	1
NC(=O)COc1ccc(/C=N/NC(=O)c2cccc(C(=O)NO)c2)cc1	-6	5	.
O=C(NO)c1ccc(C(=O)N/N=C/c2cccnc2Cl)cc1	8	7	1
COC(=O)CCCCCCC(=O)N/N=C/c1cc2c(cc1Br)OCO2	22	1	-1
C[C@@H]1CN([C@@H](C)CO)C(=O)c2cccc(NC(=O)Nc3ccc(C(F)(F)F)cc3)c2O[C@H]1CN(C)S(=O)(=O)c1ccc(F)cc1	-7	33	1
C[C@H](CO)N1C[C@H](C)[C@H](CN(C)Cc2ccncc2)Oc2ncc(-c3cccc(C(F)(F)F)c3)cc2C1=O	.	46	0
